From publication PMC12752248 (BMC Biotechnology, 2025)
Where two headings read alike, the source gives them in different places. Marks after values point to notes of the source that are not given here.

Key:
BJ6PAD [1] = target: T1, BJ6PAD (Bacillus subtilis, UniProt O07006); test: Effects of metal ions and chemical reagents on enzyme activity, BJ6PAD; assay type: biochemical, Bacillus subtilis J6; details: 60 min incubation, no additive = 100%
T1 sequence (O07006 with tags, fused parts or gaps A39G/H105Y/L108V/E129D/F132Y/K134N/E136A/V138I/D139N/E142T/V143L/K146E): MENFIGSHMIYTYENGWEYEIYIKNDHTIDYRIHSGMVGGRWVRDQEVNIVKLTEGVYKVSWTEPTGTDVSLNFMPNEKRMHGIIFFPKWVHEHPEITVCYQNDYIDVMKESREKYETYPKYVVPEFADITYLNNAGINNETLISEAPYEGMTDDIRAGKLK
Method in brief: (§1)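 His-tagged enzyme was expressed in E. coli BL21(DE3) and Ni-agarose purified. It was incubated 60 min with each metal ion (K⁺, Mg²⁺, Ca²⁺, Fe²⁺, Mn²⁺, Cu²⁺, Zn²⁺), EDTA, SDS or Triton X-100 at final concentrations of 1 or 5 mmol/L. Activity was then assayed in 50 mmol/L citrate-Na₂HPO₄ pH 6.0 at 37 ℃ for 5 min, stopped with methanol, with residual substrate by C18 HPLC at 280 nm. Done in triplicate.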

BJ6PAD-N [2] = target: T2, BJ6PAD-N (Bacillus subtilis, UniProt O07006); test: Effects of metal ions and chemical reagents on enzyme activity, BJ6PAD-N; assay type: biochemical, Bacillus subtilis J6; details: 60 min incubation, no additive = 100%
T2 sequence (O07006 with tags, fused parts or gaps A39G/H105Y/L108V/E129D/F132Y/K134N/E136A/V138I/D139N/E142T/V143L/K146E): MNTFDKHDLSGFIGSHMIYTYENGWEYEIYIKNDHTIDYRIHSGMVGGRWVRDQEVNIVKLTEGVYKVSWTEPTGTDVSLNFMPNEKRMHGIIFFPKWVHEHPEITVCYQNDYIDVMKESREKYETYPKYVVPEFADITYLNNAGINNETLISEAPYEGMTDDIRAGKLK
Method in brief: as §1

BJ6PAD [3] = target: T1, BJ6PAD; test: Specific enzyme activity towards phenolic acid substrates, BJ6PAD; assay type: biochemical, Bacillus subtilis J6; details: 37 ℃, pH 6.0; pCA, FA, CafA 10 mmol/L, SA 6 mmol/L
Method in brief: (§2)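 Both purified His-tagged enzymes were reacted at 37 ℃ in 50 mmol/L citrate-Na₂HPO₄ pH 6.0 for 5 min with three hydroxycinnamic acids at 10 mmol/L or sinapic-type acid at 6 mmol/L. Reactions were stopped with methanol, with an enzyme-free buffer control. Remaining substrate was measured by C18 HPLC at 280 nm. One IU is 1 µmol substrate converted/min; protein was by BCA, giving IU/mg. Done in triplicate.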

BJ6PAD-N [4] = target: T2, BJ6PAD-N; test: Specific enzyme activity towards phenolic acid substrates, BJ6PAD-N; assay type: biochemical, Bacillus subtilis J6; details: 37 ℃, pH 6.0; pCA, FA, CafA 10 mmol/L, SA 6 mmol/L
Method in brief: as §2

BJ6PAD-N [5] = test: as above; assay type: biochemical, Bacillus subtilis J6; details: BJ6PAD-N vs BJ6PAD
Method in brief: as §2

BJ6PAD [6] = target: T1, BJ6PAD; test: Enzymatic kinetic parameters; assay type: biochemical, Bacillus subtilis J6
BJ6PAD-N [7] = target: T2, BJ6PAD-N; test: Enzymatic kinetic parameters; assay type: biochemical, Bacillus subtilis J6
BJ6PAD [8] = target: T1, BJ6PAD; test: Isothermal titration calorimetry of enzyme-substrate interaction, BJ6PAD; assay type: binding, Bacillus subtilis J6
Method in brief: (§3)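 Ni-purified His-tagged enzyme, eluted in […] buffer pH 7.9–8.1, was placed in the cell at 0.02 mmol/L. Each of four phenolic acid substrates (0.2 mmol/L in the same buffer) was in the syringe. All solutions were degassed 10 min. Twenty 2 µL injections were given 150 s apart at 37 °C with 350 rpm stirring. Thermodynamic parameters came from an independent-site model fit, in triplicate.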

BJ6PAD-N [9] = target: T2, BJ6PAD-N; test: Isothermal titration calorimetry of enzyme-substrate interaction, BJ6PAD-N; assay type: binding, Bacillus subtilis J6
Method in brief: as §3

BJ6PAD-N [10] = test: Enzymatic kinetic parameters; assay type: biochemical, Bacillus subtilis J6; details: BJ6PAD-N vs BJ6PAD
[11] = substrate: O=C(O)C=Cc1ccc(O)cc1; test: Enzymatic kinetic parameters; assay type: biochemical, Bacillus subtilis J6; details: pH 6.0

In the case of [K+] [K^+], the Residual enzyme activity (BJ6PAD [1]; 1 mmol/L additive) is reported as 104.96 ± 0.24^b %, the Residual enzyme activity (BJ6PAD [1]; 5 mmol/L additive) is reported as 98.61 ± 1.46^b % and the Residual enzyme activity (BJ6PAD-N [2]; 1 mmol/L additive) is reported as 96.63 ± 2.16^a %. For the same molecule, the Residual enzyme activity (BJ6PAD-N [2]; 5 mmol/L additive) was 89.61 ± 1.14^a %.

For CCCCCCCCCCCCOS(=O)(=O)[O-].[Na+] [SDS, sodium dodecyl sulfate], the Residual enzyme activity (BJ6PAD [1]; 1 mmol/L additive) was 67.75 ± 1.3^a % and the Residual enzyme activity (BJ6PAD-N [2]; 1 mmol/L additive) was 80.5 ± 0.91^b %.

With O=C(O)/C=C/c1ccc(O)c(O)c1 [caffeic acid] the Specific enzyme activity (BJ6PAD [3]) was 92.34 ± 0.57^b IU/mg, the Specific enzyme activity (BJ6PAD-N [4]) was 100.88 ± 3.71^a IU/mg and the “Increase of specific enzyme activity of BJ6PAD-N compared with BJ6PAD” value (“Increase … with BJ6PAD” for short) (BJ6PAD-N [5]) was 9.25%. The Km (BJ6PAD [6]) was 3.54 ± 1.05 mM, the Vmax (BJ6PAD [6]) was 137.1 ± 8.87^b IU/mg and the kcat (BJ6PAD [6]) was 43.67 ± 3.61^b s^− 1. The Km (BJ6PAD-N [7]) was 3.03 ± 0.12 mM, the Vmax (BJ6PAD-N [7]) was 139.3 ± 5.70^ab IU/mg and the kcat (BJ6PAD-N [7]) was 46.39 ± 1.55^ab s^− 1. The Kd (BJ6PAD [8]) was 4.23 µM, the ΔG (BJ6PAD [8]; ITC, 37 °C) was -7.622 kcal/mol and the ΔH (BJ6PAD [8]; ITC, 37 °C) was -8.444 kcal/mol. The Kd (BJ6PAD-N [9]) was 7 µM, the ΔG (BJ6PAD-N [9]; ITC, 37 °C) was -7.292 kcal/mol and the ΔH (BJ6PAD-N [9]; ITC, 37 °C) was -14.9 kcal/mol. It also gave a ΔS (BJ6PAD-N [9]; ITC, 37 °C) of -0.10 kJ/mol·K.

COc1cc(/C=C/C(=O)O)ccc1O [ferulic acid] was tested, and the Specific enzyme activity (BJ6PAD [3]) was 150.85 ± 2.15^b IU/mg, the Specific enzyme activity (BJ6PAD-N [4]) was 178.56 ± 1.58^a IU/mg and the “Increase … with BJ6PAD” value (BJ6PAD-N [5]) was 18.37%. For the same molecule, the Km (BJ6PAD [6]) was 4.62 ± 0.01 mM, the Vmax (BJ6PAD [6]) was 229.73 ± 4.95^b IU/mg and the kcat (BJ6PAD [6]) was 73.17 ± 1.29^b s^− 1. For the same molecule, the Km (BJ6PAD-N [7]) was 8.42 ± 0.19 mM, the Vmax (BJ6PAD-N [7]) was 337.97 ± 7.10^a IU/mg and the kcat (BJ6PAD-N [7]) was 112.54 ± 1.93^a s^− 1. The Kd (BJ6PAD [8]; ITC, 37 °C) was 1.25 µM, the ΔG (BJ6PAD [8]; ITC, 37 °C) was -8.384 kcal/mol and the ΔH (BJ6PAD [8]; ITC, 37 °C) was -5.134 kcal/mol. For the same molecule, the ΔS (BJ6PAD [8]; ITC, 37 °C) was 0.04 kJ/mol·K, the Kd (BJ6PAD-N [9]; ITC, 37 °C) was 59.4 µM and the ΔG (BJ6PAD-N [9]; ITC, 37 °C) was -6.016 kcal/mol. For the same molecule, the ΔH (BJ6PAD-N [9]; ITC, 37 °C) was -0.629 kcal/mol and the ΔS (BJ6PAD-N [9]; ITC, 37 °C) was 0.07 kJ/mol·K.

With O=C(O)/C=C/c1ccc(O)cc1 [p-coumaric acid] the Specific enzyme activity (BJ6PAD [3]) was 209.82 ± 1.41^b IU/mg, the Specific enzyme activity (BJ6PAD-N [4]) was 248.96 ± 1.59^a IU/mg and the “Increase … with BJ6PAD” value (BJ6PAD-N [5]) was 18.65%. The Kd (BJ6PAD [8]) was 12.8 µM, the ΔG (BJ6PAD [8]; ITC, 37 °C) was -6.917 kcal/mol and the ΔH (BJ6PAD [8]; ITC, 37 °C) was -14.71 kcal/mol. It also gave a Kd (BJ6PAD-N [9]) of 16.3 µM, a ΔG (BJ6PAD-N [9]; ITC, 37 °C) of -6.812 kcal/mol and a ΔH (BJ6PAD-N [9]; ITC, 37 °C) of -1.45 kcal/mol. For the same molecule, the ΔS (BJ6PAD-N [9]; ITC, 37 °C) was 0.07 kJ/mol·K.

For COc1cc(/C=C/C(=O)O)cc(OC)c1O [sinapic acid], the Specific enzyme activity (BJ6PAD [3]) was 17.37 ± 0.64^b IU/mg, the Specific enzyme activity (BJ6PAD-N [4]) was 23.42 ± 0.02^a IU/mg and the “Increase … with BJ6PAD” value (BJ6PAD-N [5]) was 34.83%. For the same molecule, the Km (BJ6PAD [6]) was 4.19 ± 1.13 mM, the Vmax (BJ6PAD [6]) was 35.02 ± 6.03^a IU/mg and the kcat (BJ6PAD [6]) was 11.15 ± 1.57^a s^− 1. The Km (BJ6PAD-N [7]) was 1.25 ± 0.11 mM, the Vmax (BJ6PAD-N [7]) was 29.48 ± 1.23^a IU/mg and the kcat (BJ6PAD-N [7]) was 9.82 ± 0.33^a s^− 1. The “Decrease in Km value of BJ6PAD-N compared with BJ6PAD” value (BJ6PAD-N [10]) was 70.17%, the “Increase of catalytic efficiency (kcat/Km) of BJ6PAD-N over BJ6PAD” value (BJ6PAD-N [10]) was 1.93 fold and the Kd (BJ6PAD [8]; ITC, 37 °C) was 19.3 µM. It also gave a ΔG (BJ6PAD [8]; ITC, 37 °C) of -6.678 kcal/mol, a ΔH (BJ6PAD [8]; ITC, 37 °C) of -10.25 kcal/mol and a Kd (BJ6PAD-N [9]; ITC, 37 °C) of 7.02 µM. The ΔG (BJ6PAD-N [9]; ITC, 37 °C) was -7.337 kcal/mol, the ΔH (BJ6PAD-N [9]; ITC, 37 °C) was -0.098 kcal/mol and the ΔS (BJ6PAD-N [9]; ITC, 37 °C) was 0.10 kJ/mol·K.

B1: BJ6PAD (Bacillus subtilis subsp. subtilis str. 168) (protein)
chain: MENFIGSHMIYTYENGWEYEIYIKNDHTIDYRIHSGMVGGRWVRDQEVNIVKLTEGVYKVSWTEPTGTDVSLNFMPNEKRMHGIIFFPKWVHEHPEITVCYQNDYIDVMKESREKYETYPKYVVPEFADITYLNNAGINNETLISEAPYEGMTDDIRAGKLK
For B1, the Km [11] was 6.87 ± 0.36^b mmol/L, the Vmax [11] was 335 ± 5.45 µmol/min/mg and the kcat [11] was 107 ± 1.42 s⁻¹. It also gave a kcat/Km [11] of 15600 ± 1070 M⁻¹ s⁻¹.

B2: BJ6PAD-N (Bacillus subtilis subsp. subtilis str. 168) (protein)
chain: MNTFDKHDLSGFIGSHMIYTYENGWEYEIYIKNDHTIDYRIHSGMVGGRWVRDQEVNIVKLTEGVYKVSWTEPTGTDVSLNFMPNEKRMHGIIFFPKWVHEHPEITVCYQNDYIDVMKESREKYETYPKYVVPEFADITYLNNAGINNETLISEAPYEGMTDDIRAGKLK
With B2 the Km [11] was 11.85 ± 0.56^a mmol/L, the Vmax [11] was 536.4 ± 2.55 µmol/min/mg and the kcat [11] was 179 ± 3.41 s⁻¹. The kcat/Km [11] was 15070 ± 80 M⁻¹ s⁻¹.
